Measurements reported in ChEMBL document CHEMBL4689842, “EUbOPEN Chemogenomics Library wave 1” (2021).

System: HEK-293T
Experiment: Multiplex assay against HEK293T;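 for Population Tubulin-Different-Phenotype (%): share of the cells with healthy nuclei that show this phenotype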
Type: toxicity, cell-based
Details: human
In short: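 Hoechst33342, BioTracker Green Microtubule Cytoskeleton Dye, MitoTracker Red and Annexin V Alexa Fluor 680 were added to live cells at seeding, and imaging on a CQ1 microscope at 37°C and 5% CO2 followed compound addition. Gating by CellPathfinder machine learning separated cells into Hoechst high-intensity objects or normal cells, then normal cells into healthy, pyknosed or fragmented nuclei, then pyknosed cells into mitotic or apoptotic. Per cents of healthy-nucleus cells are reported for the tubulin, mitochondrial-mass and membrane-permeability phenotypes.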

[1] = 12 h, 1 µM, compound concentration 1 uM, replicate 1
[2] = 12 h, 1 µM, compound concentration 1 uM, replicate 2
[3] = 12 h, 10 µM, compound concentration 10 uM, replicate 1
[4] = 12 h, 10 µM, compound concentration 10 uM, replicate 2
[5] = 24 h, 1 µM, compound concentration 1 uM, replicate 1
[6] = 24 h, 1 µM, compound concentration 1 uM, replicate 2
[7] = 24 h, 10 µM, compound concentration 10 uM, replicate 1
[8] = 24 h, 10 µM, compound concentration 10 uM, replicate 2

NC(=O)c1ccc2nc(-c3ccc(C4(N)CCC4)cc3)c(-c3ccccc3)n2n1 [BAY-1125976]
Population Apoptotic (%) [1]: 22% | Population Healthy Nuclei (%) [1]: 67% | Population Hoechst High Intensity Objects (%) [1]: 16% | Population Mitochondria Different-Phenotype (%) [1]: 12% | Population Mitotic Cells (%) [1]: 77% | Population Normal (%) [1]: 83% | Population Pyknosed Nuclei (%) [1]: 17% | Population Tubulin-Different-Phenotype (%) [1]: 26% | Total Cell Count [1]: 688 | Population Apoptotic (%) [2]: 10% | Population Fragmented Nuclei (%) [2]: 4% | Population Healthy Nuclei (%) [2]: 87% | Population Hoechst High Intensity Objects (%) [2]: 4% | Population Mitochondria Different-Phenotype (%) [2]: 17% | Population Mitotic Cells (%) [2]: 89% | Population Normal (%) [2]: 95% | Population Tubulin-Different-Phenotype (%) [2]: 38% | Total Cell Count [2]: 1223 | Population Apoptotic (%) [3]: 19% | Population Fragmented Nuclei (%) [3]: 17% | Population Healthy Nuclei (%) [3]: 62% | Population Hoechst High Intensity Objects (%) [3]: 15% | Population Mitochondria Different-Phenotype (%) [3]: 5% | Population Mitotic Cells (%) [3]: 80% | Population Normal (%) [3]: 84% | Population Pyknosed Nuclei (%) [3]: 19% | Population Tubulin-Different-Phenotype (%) [3]: 5% | Total Cell Count [3]: 611 | Population Apoptotic (%) [4]: 12% | Population Fragmented Nuclei (%) [4]: 7% | Population Healthy Nuclei (%) [4]: 87% | Population Hoechst High Intensity Objects (%) [4]: 2% | Population Mitochondria Different-Phenotype (%) [4]: 8% | Population Mitotic Cells (%) [4]: 87% | Population Normal (%) [4]: 97% | Population Pyknosed Nuclei (%) [4]: 4% | Total Cell Count [4]: 1764 | Population Apoptotic (%) [5]: 32% | Population Hoechst High Intensity Objects (%) [5]: 15% | Population Mitochondria Different-Phenotype (%) [5]: 9% | Population Mitotic Cells (%) [5]: 67% | Population Normal (%) [5]: 84% | Population Pyknosed Nuclei (%) [5]: 10% | Population Tubulin-Different-Phenotype (%) [5]: 44% | Total Cell Count [5]: 691 | Population Apoptotic (%) [6]: 10% | Population Fragmented Nuclei (%) [6]: 19% | Population Healthy Nuclei (%) [6]: 76% | Population Hoechst High Intensity Objects (%) [6]: 4% | Population Mitochondria Different-Phenotype (%) [6]: 5% | Population Mitotic Cells (%) [6]: 89% | Population Normal (%) [6]: 95% | Population Pyknosed Nuclei (%) [6]: 3% | Population Tubulin-Different-Phenotype (%) [6]: 42% | Total Cell Count [6]: 1875 | Population Apoptotic (%) [7]: 26% | Population Healthy Nuclei (%) [7]: 77% | Population Hoechst High Intensity Objects (%) [7]: 11% | Population Mitochondria Different-Phenotype (%) [7]: 4% | Population Mitotic Cells (%) [7]: 73% | Population Normal (%) [7]: 88% | Population Pyknosed Nuclei (%) [7]: 8% | Population Tubulin-Different-Phenotype (%) [7]: 8% | Total Cell Count [7]: 699 | Population Apoptotic (%) [8]: 6% | Population Fragmented Nuclei (%) [8]: 23% | Population Healthy Nuclei (%) [8]: 74% | Population Hoechst High Intensity Objects (%) [8]: 3% | Population Mitochondria Different-Phenotype (%) [8]: 1% | Population Mitotic Cells (%) [8]: 93% | Population Normal (%) [8]: 96% | Population Pyknosed Nuclei (%) [8]: 2% | Population Tubulin-Different-Phenotype (%) [8]: 6% | Total Cell Count [8]: 3086

CC[C@@H]1C(=O)N(C)c2cnc(Nc3ccc(C(=O)NC4CCN(C)CC4)cc3OC)nc2N1C1CCCC1 [BI-2536]
Population Apoptotic (%) [1]: 15% | Population Fragmented Nuclei (%) [1]: 15% | Population Healthy Nuclei (%) [1]: 61% | Population Hoechst High Intensity Objects (%) [1]: 12% | Population Membrane Permeable-Phenotype (%) [1]: 12% | Population Mitochondria Different-Phenotype (%) [1]: 10% | Population Mitotic Cells (%) [1]: 84% | Population Normal (%) [1]: 87% | Population Pyknosed Nuclei (%) [1]: 22% | Population Tubulin-Different-Phenotype (%) [1]: 14% | Total Cell Count [1]: 578 | Population Apoptotic (%) [2]: 12% | Population Fragmented Nuclei (%) [2]: 3% | Population Healthy Nuclei (%) [2]: 82% | Population Hoechst High Intensity Objects (%) [2]: 2% | Population Membrane Permeable-Phenotype (%) [2]: 7% | Population Mitochondria Different-Phenotype (%) [2]: 28% | Population Mitotic Cells (%) [2]: 87% | Population Normal (%) [2]: 97% | Population Pyknosed Nuclei (%) [2]: 13% | Population Tubulin-Different-Phenotype (%) [2]: 41% | Total Cell Count [2]: 1166 | Population Apoptotic (%) [3]: 32% | Population Fragmented Nuclei (%) [3]: 17% | Population Healthy Nuclei (%) [3]: 59% | Population Hoechst High Intensity Objects (%) [3]: 11% | Population Membrane Permeable-Phenotype (%) [3]: 17% | Population Mitochondria Different-Phenotype (%) [3]: 40% | Population Mitotic Cells (%) [3]: 67% | Population Normal (%) [3]: 88% | Population Pyknosed Nuclei (%) [3]: 23% | Population Tubulin-Different-Phenotype (%) [3]: 90% | Total Cell Count [3]: 497 | Population Apoptotic (%) [4]: 12% | Population Fragmented Nuclei (%) [4]: 4% | Population Healthy Nuclei (%) [4]: 81% | Population Hoechst High Intensity Objects (%) [4]: 3% | Population Membrane Permeable-Phenotype (%) [4]: 24% | Population Mitochondria Different-Phenotype (%) [4]: 43% | Population Mitotic Cells (%) [4]: 87% | Population Normal (%) [4]: 96% | Population Pyknosed Nuclei (%) [4]: 13% | Population Tubulin-Different-Phenotype (%) [4]: 98% | Total Cell Count [4]: 911 | Population Apoptotic (%) [5]: 14% | Population Fragmented Nuclei (%) [5]: 14% | Population Healthy Nuclei (%) [5]: 62% | Population Hoechst High Intensity Objects (%) [5]: 12% | Population Membrane Permeable-Phenotype (%) [5]: 5% | Population Mitochondria Different-Phenotype (%) [5]: 12% | Population Mitotic Cells (%) [5]: 85% | Population Normal (%) [5]: 87% | Population Pyknosed Nuclei (%) [5]: 23% | Population Tubulin-Different-Phenotype (%) [5]: 19% | Total Cell Count [5]: 553 | Population Apoptotic (%) [6]: 6% | Population Fragmented Nuclei (%) [6]: 2% | Population Healthy Nuclei (%) [6]: 66% | Population Hoechst High Intensity Objects (%) [6]: 4% | Population Membrane Permeable-Phenotype (%) [6]: 2% | Population Mitochondria Different-Phenotype (%) [6]: 22% | Population Mitotic Cells (%) [6]: 93% | Population Normal (%) [6]: 95% | Population Pyknosed Nuclei (%) [6]: 31% | Population Tubulin-Different-Phenotype (%) [6]: 48% | Total Cell Count [6]: 1114 | Population Apoptotic (%) [7]: 39% | Population Fragmented Nuclei (%) [7]: 17% | Population Healthy Nuclei (%) [7]: 57% | Population Hoechst High Intensity Objects (%) [7]: 12% | Population Membrane Permeable-Phenotype (%) [7]: 7% | Population Mitochondria Different-Phenotype (%) [7]: 80% | Population Mitotic Cells (%) [7]: 60% | Population Normal (%) [7]: 87% | Population Pyknosed Nuclei (%) [7]: 25% | Population Tubulin-Different-Phenotype (%) [7]: 93% | Total Cell Count [7]: 510 | Population Apoptotic (%) [8]: 11% | Population Fragmented Nuclei (%) [8]: 11% | Population Healthy Nuclei (%) [8]: 62% | Population Hoechst High Intensity Objects (%) [8]: 3% | Population Membrane Permeable-Phenotype (%) [8]: 8% | Population Mitochondria Different-Phenotype (%) [8]: 59% | Population Mitotic Cells (%) [8]: 88% | Population Normal (%) [8]: 96% | Population Pyknosed Nuclei (%) [8]: 26% | Population Tubulin-Different-Phenotype (%) [8]: 97% | Total Cell Count [8]: 1005
